# Source: PubChem BioAssay (several laboratories)
# Sampled rows, rich in hits. Any-hit rate of the full collection: about 1.5%.
# CSN inh: blocks human CSN-mediated cullin deneddylation. Purified CSN, SCF-Nedd8-OG deneddylation, fluorescence polarization. inhibition, % at 12.5 µM. Q92905. AID 651999. 360,000 tested, 0.38% active;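 active means pattern-corrected inhibition above about 35%, with an unprinted fluorescence ratio check between 0.5 and 1.5, limit read from the data, passing the limit was not always enough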;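 further: 0% = enzyme with substrate and 100% = substrate without enzyme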
# Target sequence (Q92905 whole entry, looked up, one chain of several): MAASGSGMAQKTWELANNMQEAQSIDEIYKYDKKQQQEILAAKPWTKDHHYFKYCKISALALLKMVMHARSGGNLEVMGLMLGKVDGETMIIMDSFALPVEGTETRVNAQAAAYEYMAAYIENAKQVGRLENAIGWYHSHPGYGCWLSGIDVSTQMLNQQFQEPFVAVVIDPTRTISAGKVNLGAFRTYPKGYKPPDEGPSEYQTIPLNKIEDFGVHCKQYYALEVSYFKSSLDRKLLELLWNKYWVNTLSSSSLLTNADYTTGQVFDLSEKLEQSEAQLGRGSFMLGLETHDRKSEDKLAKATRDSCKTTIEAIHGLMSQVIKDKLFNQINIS
#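 Assay system: HEK293T-derived human Csn5 enzyme; quantity: 0.24 nM enzyme; medium: Tris/NaCl/DTT buffer, pH 7.5; also added: substrate SCFSkp2-Nedd8OG, 10 nM; doses: 12.5 µM compound; schedule: 90 min reaction at room temperature; signal: FP; read-out: % inhibition of substrate cleavage by Csn5; benchmarks: substrate-only high control, full reaction low control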
# HNF4A DNA FP: change in binding of human HNF4 alpha to DNA. P41235. HNF4a-FITC DNA binding, fluorescence polarization, 1 h. 360,000 tested, 0.3% active. activity change, % at 10 µM; in the data active means activity change above about 30%, passing the limit was not always enough
# TPT1 inhibitor: blocks Candida albicans tRNA 2'-phosphotransferase. recombinant caTPT1, FP RNA substrate dephosphorylation. inhibition, % at 5 µM. 300,000 tested, 0.81% active. AID 1962;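 active means inhibition above the mean of all tested compounds plus 3 SD, set per screening campaign, cut at about 24% in these data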;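 further: plate controls were DMSO alone for no effect and ferristatin control at 100 nM for full effect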
# Rpn11 inh: inhibitors of human proteasome Rpn11; human 26S proteasome, Ub4-pepOG fluorescence polarization; 20S core pre-blocked with epoxomicin; inhibition, % at 20 µM; 360,000 tested, 0.59% active;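 active means inhibition at 20 µM, scaled to each plate's controls, above about 33%, limit read from the data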
# Target sequence (O00487 whole entry, looked up): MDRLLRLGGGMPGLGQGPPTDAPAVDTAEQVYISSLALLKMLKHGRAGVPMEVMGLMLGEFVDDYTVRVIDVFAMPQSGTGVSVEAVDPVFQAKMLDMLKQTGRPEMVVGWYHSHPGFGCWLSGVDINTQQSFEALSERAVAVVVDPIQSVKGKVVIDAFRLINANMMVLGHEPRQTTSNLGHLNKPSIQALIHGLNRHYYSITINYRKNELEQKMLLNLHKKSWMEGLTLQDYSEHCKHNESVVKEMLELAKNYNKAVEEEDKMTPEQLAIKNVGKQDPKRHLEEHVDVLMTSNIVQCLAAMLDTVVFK
# caTPT1 confirm: confirmation of Candida albicans TPT1 inhibitors. shares compounds with TPT1 inhibitor. recombinant caTPT1, fluorescence polarization, RNase T1 coupled. inhibition, % at 5 µM. 2,400 tested, 74% active;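 active means inhibition above the primary screen limit, the mean inhibition of all tested compounds plus 3 SD, cut at about 25% in these data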
# RNase T1 inh: blocks Aspergillus oryzae RNase T1, a TPT1 counter-screen | shares compounds with TPT1 inhibitor | AID 2153 | 2,400 tested, 83% active | RNase T1 cleavage, fluorescence polarization, 1536-well | inhibition, % at 5 µM;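 active means inhibition above the solvent-only control well mean plus 3 SD, limit set per screening run, cut at about 23% in these data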;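 further: plate controls were DMSO wells with enzyme for no effect and wells without RNase T1 for full effect; inhibitors block cleavage so intact labeled substrate keeps polarization high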
# Rpn11 inh conf: confirmation of human proteasome Rpn11 inhibitors | 1,900 tested, 29% active | AID 602318 | inhibition, % at 20 µM | shares compounds with Rpn11 inh | purified human 26S proteasome, Ub4-pepOG fluorescence polarization; proteasome pretreated with epoxomicin
# MMP-2 counter-1: blocks human MMP-2, flagging nonselective RPN11 hits | shares compounds with Rpn11 inh | recombinant MMP-2, FRET peptide cleavage fluorescence | inhibition, % at 20 µM | 1,900 tested, 4% active | AID 602330;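 further: human MMP-2 activated beforehand with APMA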
# Thrombin inh: counter-screen for RPN11 inhibitors: inhibition of bovine thrombin; 1,900 tested, 13% active; inhibition, % at 20 µM; shares compounds with Rpn11 inh; bovine thrombin cleavage of Ub4-pepOG, fluorescence polarization;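 active means mean inhibition at least 40% at 20 µM, or signal 3 deviations below plate average, so some actives read negative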;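 further: plate controls were thrombin with DMSO for no effect and buffer wells lacking thrombin for full effect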
# CSN deneddyl val: validation of inhibitors of human CSN-mediated cullin deneddylation | AID 720654 | 540 tested, 62% active | inhibition, % at 16.6 µM | shares compounds with CSN inh | Csn5 deneddylation of SCF-Nedd8OG, fluorescence polarization, 90 min; in the data active means inhibition above about 50%;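 further: 0% = DMSO with enzyme and 100% = no enzyme wells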
# MMP-2 counter-2: MMP-2 (human) inhibition, counter-screen for CSN hits; shares compounds with CSN inh; recombinant MMP-2, FRET substrate fluorescence, 60 min; inhibition, % at 16.6 µM; 540 tested, 33% active;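 active means corrected plate-normalized z-score of 5 or more, or -5 or less, or inhibition of 15% or more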;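 further: plate controls were DMSO wells with enzyme for no effect and buffer wells lacking MMP-2 for full effect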
# Thrombin counter: thrombin (bovine) inhibition, counter-screen for CSN hits | inhibition, % at 16.6 µM | 540 tested, 49% active | bovine thrombin cleavage of Ub4-pepOG, fluorescence polarization | shares compounds with CSN inh | AID 720656;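 active means inhibition at or above a set limit, with a fluorescence interference ratio between 0.5 and a set maximum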
# Active calls of the source: *; . = not tested or not shown; + = active, no number. Unless noted, no stated cut-off is given here; in the data, active means inhibition above about 40%; inactive means the rest.
SMILES,CSN inh,HNF4A DNA FP,TPT1 inhibitor,Rpn11 inh,caTPT1 confirm,RNase T1 inh,CSN deneddyl val,MMP-2 counter-2,Thrombin counter,others
O=c1nc(/C=C/c2cccn2-c2ccc([N+](=O)[O-])cc2)cc(C(F)(F)F)[nH]1,18,5,84*,40*,47*,66*,.,.,.,Rpn11 inh conf=29;MMP-2 counter-1=18;Thrombin inh=15
CC1=NOC(=O)/C1=C\c1ccc(-c2cccc(Cl)c2)o1,9,1,12,8,.,.,.,.,.,
Cc1ccc(N=Cc2sc(O)c3ccccc23)cc1,40*,77,142*,.,111*,109*,82*,-10,57*,
CCNc1cc2n(c(=O)n1)CCc1cc(OC)c(OC)cc1-2,3,0,3,-4,.,.,.,.,.,
COc1cccc(C(=O)Nc2cccc(-c3nnc(-c4ccco4)o3)c2)c1,7,4,1,2,.,.,.,.,.,
CN(C)c1ccc(/C=C/C(=O)c2ccccc2O)cc1,70*,27,68*,.,55*,64*,92*,-19,65*,
COc1ccc(OCc2cc(C(=O)NC(C)c3csc(C)n3)no2)c(Cl)c1 (centres undefined),3,-3,-1,-1,.,.,.,.,.,
CC1(C)CNc2cc([N+](=O)[O-])ccc2S1,-2,0,0,10,.,.,.,.,.,
COc1ccc(Nc2nc(-c3ccncc3)nc3ccccc23)cc1,-3,0,0,-13,.,.,.,.,.,
CNc1ncnc2c1ncn2-c1ccccc1,3,2,.,-3,.,.,.,.,.,
CCN1CCc2c(sc(NC(=O)c3cc4ccccc4cc3OC)c2C(N)=O)C1,38*,37*,46*,72*,40*,46*,56*,-3,9,Rpn11 inh conf=75*;MMP-2 counter-1=-38;Thrombin inh=39
CCC(C)n1c(NC(=O)c2ccccc2)c(C#N)c2nc3ccccc3nc21 (centres undefined),50*,33*,117*,.,80*,85*,156*,-12,54*,
CN(C)c1ccc(/C=C(/C(=O)c2ccc(Cl)cc2Cl)n2cncn2)cc1,79*,92*,121*,.,132*,131*,93*,-23*,70*,
C=CCC[C@H](CCCCC)OC(=O)/C=C/[C@@H](O)[C@H](O)C[C@@H](O)CC=C,0,0,.,.,.,.,.,.,.,
COC1=CC(=Cc2c(N)n3nc(CC(=O)N4CCCCC4)sc3nc2=O)C=C(OC)C1=O,78*,38*,31*,.,112*,110*,34,-11,74*,
COc1cc2cc3c(N)c(C(=O)Nc4sc(C)c(C)c4C#N)sc3nc2cc1OC,74*,15,36*,84*,39*,49*,82*,1,10,Rpn11 inh conf=48*;MMP-2 counter-1=6;Thrombin inh=31
Cc1c(C(=O)Nc2cccc([N+](=O)[O-])c2)cnn1-c1ccccc1,-1,-4,-2,9,.,.,.,.,.,
Cc1cc(C)n(Cc2cccc(C(=O)N/N=C/c3ccncc3)c2)n1,2,4,0,0,.,.,.,.,.,
COc1ccccc1C(=O)NC(=O)COC(=O)Cn1[nH]c(=O)c2ccccc2c1=O,-5,-1,-1,2,.,.,.,.,.,
N=C1/C(=C\c2ccc(-c3cccc(C(=O)O)c3)o2)C(=O)N=C2SC=C(c3ccccc3)N12,64*,-6,66*,108*,82*,92*,.,16*,29*,Rpn11 inh conf=149*;MMP-2 counter-1=27;Thrombin inh=51*
CCOc1cc(/C=C2\SC(=S)N(C(C(=O)O)c3ccccc3)C2=O)ccc1O (centres undefined),41*,25,45*,112*,48*,61*,81*,1,55*,Rpn11 inh conf=63*;MMP-2 counter-1=13;Thrombin inh=72*
Cn1cccc1/C=C1\SC(=S)N(NC(=O)c2ccccc2O)C1=O,55*,101*,79*,.,87*,101*,95*,6,48*,
O=C(Nc1nccs1)[C@@H]1CC=C[C@@H]2CCN(Cc3ccccc3)C(=O)[C@@H]21,-3,-2,0,0,.,.,.,.,.,
COC(=O)CCN1CCC2CC1c1cc(N3CCCCC3)ccc12 (centres undefined),2,4,.,6,.,.,.,.,.,
Cc1ccc(C)c(NC(=O)CSc2sc3c(O)cc(=O)[nH]c3c2C#N)c1,9,-2,0,23,.,.,.,.,.,
SMILES,CSN inh,HNF4A DNA FP,TPT1 inhibitor,Rpn11 inh,caTPT1 confirm,RNase T1 inh,CSN deneddyl val,MMP-2 counter-2,Thrombin counter,others
CCOC(=O)C1(C)CCCCCN1C(=O)c1ccc(C(=O)OC)cc1 (centres undefined),-2,0,.,-2,.,.,.,.,.,
CCOc1cc(/C=C2\SC(=S)N(NC(=O)c3cccnc3)C2=O)ccc1O,36*,49*,50*,78*,39*,54*,58*,2,36*,Rpn11 inh conf=83*;MMP-2 counter-1=-1;Thrombin inh=62*
O=C(COc1ccc(F)cc1Br)Nc1ccccc1N1CCOCC1,0,-5,.,-4,.,.,.,.,.,
Cc1cc(/C=N/Nc2ccc([N+](=O)[O-])cn2)c(C)n1-c1ccc(C(=O)O)cc1,53*,16,54*,31,68*,79*,90*,13,2,
CCOC(=O)c1c(/N=C/c2ccc(OC)cc2O)sc2c1CCN(C)C2,5,7,-4,5,.,.,.,.,.,
COc1cc(/C=C2\SC(=S)N(NS(=O)(=O)c3ccc(C)cc3)C2=O)ccc1O,41*,25,30*,99*,36*,48*,63*,15*,68*,Rpn11 inh conf=83*;MMP-2 counter-1=26;Thrombin inh=90*
Clc1cccc(Cc2c(-c3cccc(Br)c3)nc3ccc(Br)cn23)c1,7,12,.,25,.,.,.,.,.,
COc1cc(/C=C2\SC(=S)N(C(C(=O)O)c3ccccc3)C2=O)ccc1O (centres undefined),39*,23,27*,81*,28*,41*,73*,6,61*,Rpn11 inh conf=56*;MMP-2 counter-1=-15;Thrombin inh=73*
